According to publication PMC6018888 (Drug Design, Development and Therapy, 2018):

Legend:
Format in all cases: in vivo, human
[1] = Verinurad urinary pharmacokinetics; conditions: for CLR0–24 / fe0–24: Japanese subjects, geometric mean (95% CI)
serum urate (sUA) = assay: Pharmacodynamics: serum urate; conditions: for mean reduction of serum urate after 24 hours: multiple verinurad 10 mg doses
How it was run: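 Healthy males (screening sUA >4.5 mg/dL) took oral modified-release 2.5 mg tablets or placebo (6:2 per panel) once daily for 7 days (days 6–12), after a moderate-fat breakfast. Japanese panels received 2.5–15 mg and non-Asian subjects 10 mg. Serum sampled predose days 1, 6 and 8–12, then to 72 h (day 12). Maximum percent change from baseline and its timing were read directly from concentration–time data.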

[2] = test system: urinary excretion of uric acid; assay: Pharmacodynamics: urinary uric acid excretion; conditions: Japanese subjects; for CLUR0–24 / FEUA0–24: mean (95% CI)
How it was run: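 Total-catch urine was collected at 6- or 12-h intervals from predose to 72 h after dosing on days 1 (fasted ≥10 h, no food 4 h postdose) and 12, and to 24 h on day 6 (fed). Urine uric acid, urine creatinine and serum creatinine were measured. CLUR0–24 = urinary uric acid amount ÷ urate AUC0–24. FEUA0–24 = CLUR0–24 ÷ creatinine clearance × 100.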

[3] = 2.5 mg single dose, fasted, day 1
[4] = 5 mg once daily multiple doses, fed, day 12
[5] = 5 mg single dose, fasted, day 1
[6] = 10 mg once daily multiple doses, fed, day 12
[7] = 10 mg single dose, fasted, day 1
[8] = 15 mg once daily multiple doses, fed, day 12
[9] = 15 mg single dose, fasted, day 1
[10] = Japanese subjects, 2.5 mg multiple once-daily doses, fed
[11] = Japanese subjects, 5 mg multiple once-daily doses, fed
[12] = Japanese subjects, 10 mg multiple once-daily doses, fed
[13] = Japanese subjects, 15 mg multiple once-daily doses, fed
[14] = non-Asian subjects, 10 mg multiple once-daily dosing, fed

CC(C)(Sc1ccncc1-c1ccc(C#N)c2ccccc12)C(=O)O [verinurad]
CLR0–24 [1, 3]: 16.1 (9.41–27.6) mL/min
fe0–24 [1, 3]: 0.896 (0.620–1.29) %
CLR0–24 ([1]; 2.5 mg single dose, fed, day 6): 15.7 (9.54–25.8) mL/min
fe0–24 ([1]; 2.5 mg single dose, fed, day 6): 1.27 (0.659–2.47) %
CLR0–24 [1, 4]: 17.0 (11.8–24.5) mL/min
fe0–24 [1, 4]: 1.65 (0.959–2.84) %
CLR0–24 [1, 5]: 16.4 (11.3–23.7) mL/min
fe0–24 [1, 5]: 0.640 (0.279–1.47) %
CLR0–24 ([1]; 5 mg single dose, fed, day 6): 15.1 (11.8–19.3) mL/min
fe0–24 ([1]; 5 mg single dose, fed, day 6): 1.09 (0.730–1.64) %
CLR0–24 [1, 6]: 17.0 (9.43–25.4) mL/min
fe0–24 [1, 6]: 1.77 (1.38–2.25) %
CLR0–24 [1, 7]: 13.1 (10.1–16.9) mL/min
fe0–24 [1, 7]: 0.733 (0.558–0.964) %
fe0–24 ([1]; 10 mg single dose, fed, day 6): 1.63 (1.24–2.16) %
CLR0–24 [1, 8]: 16.0 (8.22–31.3) mL/min
fe0–24 [1, 8]: 1.83 (1.23–2.73) %
CLR0–24 [1, 9]: 9.30 (5.46–15.9) mL/min
fe0–24 [1, 9]: 0.788 (0.424–1.45) %
CLR0–24 ([1]; 15 mg single dose, fed, day 6): 12.0 (6.06–23.7) mL/min
fe0–24 ([1]; 15 mg single dose, fed, day 6): 1.14 (0.907–1.45) %
renal clearance GMR, Japanese vs non-Asian ([1]; multiple dosing, 90% CI 79.7–126): 100%
fraction of drug excreted in urine GMR, Japanese vs non-Asian ([1]; multiple dosing, 90% CI 98.7–153): 123%
renal clearance GMR, Japanese vs non-Asian ([1]; single dose, fasted, 90% CI 53.7–91.4): 70.0%
fraction of drug excreted in urine GMR, Japanese vs non-Asian ([1]; single dose, fasted, 90% CI 70.9–124): 93.7%
renal clearance GMR, Japanese vs non-Asian ([1]; single dose, fed, 90% CI 65.0–101): 80.9%
fraction of drug excreted in urine GMR, Japanese vs non-Asian ([1]; single dose, fed, 90% CI 107–191): 143%
time of maximum reduction in sUA (serum urate (sUA); Japanese and non-Asian subjects, multiple once-daily doses, fed): ≤ 12 hours postdose
sUA least square mean maximum percent change from baseline at 12 hours (serum urate (sUA); [10]): −31%
sUA percent change from baseline at 24 hours (serum urate (sUA); [10]): −16%
sUA least square mean maximum percent change from baseline at 12 hours (serum urate (sUA); [11]): −50%
sUA percent change from baseline at 24 hours (serum urate (sUA); [11]): −31%
sUA least square mean maximum percent change from baseline at 12 hours (serum urate (sUA); [12]): −62%
sUA percent change from baseline at 24 hours (serum urate (sUA); [12]): −46%
sUA concentration at maximum reduction (serum urate (sUA); [13]): < 2 mg/dL
sUA least square mean maximum percent change from baseline at 12 hours (serum urate (sUA); [13]): −74%
sUA percent change from baseline at 24 hours (serum urate (sUA); [13]): −55%
mean reduction of serum urate after 24 hours (serum urate (sUA); Japanese subjects): 46%
sUA maximum percent change from baseline (serum urate (sUA); [14]): −58%
sUA percent change from baseline at 24 hours postdose (serum urate (sUA); [14]): −44%
mean reduction of serum urate after 24 hours (serum urate (sUA); non-Asian subjects): 44%
CLUR0–24 ([2]; 2.5 mg multiple dose, fed): 12.2 (10.3–14.2) mL/min
FEUA0–24 ([2]; 2.5 mg multiple dose, fed): 7.57 (6.74–8.41) %
CLUR0–24 ([2]; 2.5 mg single dose, fasted): 7.82 (6.90–8.74) mL/min
FEUA0–24 ([2]; 2.5 mg single dose, fasted): 7.72 (6.01–9.43) %
CLUR0–24 ([2]; 2.5 mg single dose, fed): 11.4 (9.74–13.0) mL/min
FEUA0–24 ([2]; 2.5 mg single dose, fed): 7.75 (6.80–8.70) %
percent change from baseline in AeUR, 0–6 hour interval ([2]; 2.5 mg, day 1 (fasted)): 18%
percent change from baseline in AeUR, 0–6 hour interval ([2]; 2.5 mg, day 6 (fed)): 62%
percent change from baseline in AeUR, 0–6 hour interval ([2]; 2.5 mg, day 12 (steady-state, fed)): −17%
CLUR0–24 ([2]; 5 mg multiple dose, fed): 13.7 (9.35–18.1) mL/min
FEUA0–24 ([2]; 5 mg multiple dose, fed): 14.5 (9.93–19.1) %
CLUR0–24 ([2]; 5 mg single dose, fasted): 10.9 (8.88–12.9) mL/min
FEUA0–24 ([2]; 5 mg single dose, fasted): 9.05 (7.20–10.9) %
CLUR0–24 ([2]; 5 mg single dose, fed): 16.0 (11.7–20.3) mL/min
FEUA0–24 ([2]; 5 mg single dose, fed): 11.2 (7.42–14.9) %
percent change from baseline in AeUR, 0–6 hour interval ([2]; 5 mg, day 1 (fasted)): 59%
percent change from baseline in AeUR, 0–6 hour interval ([2]; 5 mg, day 6 (fed)): 114%
percent change from baseline in AeUR, 0–6 hour interval ([2]; 5 mg, day 12 (steady-state, fed)): −35%
CLUR0–24 ([2]; 10 mg multiple dose, fed): 19.7 (16.7–22.7) mL/min
FEUA0–24 ([2]; 10 mg multiple dose, fed): 13.7 (10.8–16.6) %
CLUR0–24 ([2]; 10 mg single dose, fasted): 14.3 (10.7–17.9) mL/min
FEUA0–24 ([2]; 10 mg single dose, fasted): 10.8 (7.87–13.6) %
CLUR0–24 ([2]; 10 mg single dose, fed): 16.0 (9.88–22.1) mL/min
FEUA0–24 ([2]; 10 mg single dose, fed): 20.5 (11.3–29.6) %
percent change from baseline in AeUR, 0–6 hour interval ([2]; 10 mg, day 1 (fasted)): 114%
percent change from baseline in AeUR, 0–6 hour interval ([2]; 10 mg, day 6 (fed)): 131%
